Source: ChEMBL document CHEMBL1152910, “Synthesis and structure-activity relationships of phenothiazine carboxylic acids having pyrimidine-dione as novel histamine H(1) antagonists” (Bioorg Med Chem Lett, 2009)

Tests used:
[1] = Protein binding in rat by equilibrium dialysis; type: ADME, organism-based; details: read-out: PB (converted)
Method in brief: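 Protein binding (%) determined by equilibrium dialysis.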

[2] = Oral bioavailability in rat; type: ADME, organism-based; details: in vivo
[3] = organism: Mus musculus; assay: animal or person; type: functional; details: ddY, route oral
[4] = Apparent permeability from apical to basolateral side of human Caco-2 cells after 120 mins
[5] = molecular target: T1, Histamine H1 receptor (Homo sapiens, UniProt P35367); assay: Displacement of [3H]pyrilamine from human recombinant histamine H1 receptor expressed in CHOK1 cells by scintillation counting; type: cell-based, CHO-K1
T1 sequence (P35367 whole entry): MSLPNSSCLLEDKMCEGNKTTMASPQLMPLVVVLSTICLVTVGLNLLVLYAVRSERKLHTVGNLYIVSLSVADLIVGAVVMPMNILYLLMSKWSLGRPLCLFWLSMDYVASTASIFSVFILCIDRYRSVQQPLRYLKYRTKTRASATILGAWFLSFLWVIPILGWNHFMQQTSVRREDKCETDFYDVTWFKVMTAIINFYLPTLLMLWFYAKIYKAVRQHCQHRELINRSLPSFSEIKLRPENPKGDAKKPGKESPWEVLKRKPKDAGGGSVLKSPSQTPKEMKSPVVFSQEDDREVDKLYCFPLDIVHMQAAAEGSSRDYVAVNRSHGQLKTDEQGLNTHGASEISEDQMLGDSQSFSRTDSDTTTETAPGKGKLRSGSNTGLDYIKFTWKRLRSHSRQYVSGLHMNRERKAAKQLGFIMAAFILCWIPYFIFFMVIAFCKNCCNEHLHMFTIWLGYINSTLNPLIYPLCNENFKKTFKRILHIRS

[6] = tested on: Mus musculus; assay: Antiinflammatory activity in BALB/c mouse model assessed as inhibition of ovalbumin-induced ear swelling at 10 mg/kg, po administered 60 mins before ovalbumin challenge measured 24 hrs after elicitation by late type reaction assay; type: functional
Method in brief: (§1)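 Female BALB/c mice, 8 weeks old, sensitized by i.p. OVA with alum; two weeks later compound suspended in 0.5% MC given orally 60 min before OVA injection into the ear.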

[7] = tested on: Mus musculus; assay: Antiinflammatory activity in BALB/c mouse model assessed as inhibition of ovalbumin-induced ear swelling at 10 mg/kg, po administered 60 mins before ovalbumin challenge measured 1 hr after elicitation by immediate type reaction assay; type: functional; method in brief: as §1
[8] = tested on: Mus musculus; assay: In vivo antihistaminic activity at histamine H1 receptor in ddY mouse assessed as inhibition of histamine-induced skin vascular permeability at 10 mg/kg, po administered 1 hr before histamine challenge measured after 30 mins by Evan's blue staining; type: functional
[9] = tested on: Mus musculus; assay: Antiinflammatory activity in po dosed BALB/c mouse model assessed as inhibition of ovalbumin-induced ear swelling administered 60 mins before ovalbumin challenge measured 1 hr after elicitation by immediate type reaction assay; type: functional, organism-based; method in brief: as §1
[10] = tested on: Mus musculus; assay: Antiinflammatory activity in po dosed BALB/c mouse model assessed as inhibition of ovalbumin-induced ear swelling administered 60 mins before ovalbumin challenge measured 24 hrs after elicitation by late type reaction assay; type: functional, organism-based; method in brief: as §1
[11] = tested on: Mus musculus; assay: Antiinflammatory activity in BALB/c mouse model assessed as inhibition of ovalbumin-induced ear swelling at 30 mg/kg, po administered 60 mins before ovalbumin challenge measured 24 hrs after elicitation by late type reaction assay; type: functional; method in brief: as §1
[12] = tested on: Mus musculus; assay: Antiinflammatory activity in BALB/c mouse model assessed as inhibition of ovalbumin-induced ear swelling at 30 mg/kg, po administered 60 mins before ovalbumin challenge measured 1 hr after elicitation by immediate type reaction assay; type: functional; method in brief: as §1
[13] = molecular target: T1, Histamine H1 receptor; assay: Inhibition of histamine H1 receptor

SMILES	fraction unbound [1]	bioavailability [2] [%]	Papp A→B at 2 h [4] [×10⁻⁶ cm/s]	IC50 [5] [nM]	inhibition in vivo at 3 mg/kg [3] [%]	inhibition in vivo at 10 mg/kg [6] [%]	inhibition in vivo at 10 mg/kg [7] [%]	other results
Cn1c(C2=CCN(CCCN3c4ccccc4Sc4ccc(CC(=O)O)cc43)CC2)cc(=O)n(C)c1=O		30	4.7	41	82	12	86	
Cn1c(N2CCCN(CCCN3c4ccccc4Sc4cccc(C(=O)O)c43)CC2)cc(=O)n(C)c1=O			0.5	> 500				
Cn1c(N2CCCN(CCCN3c4ccccc4Sc4c(C(=O)O)cccc43)CC2)cc(=O)n(C)c1=O			0.5	> 500				
CC(C)(C(=O)O)c1ccc(C(O)CCCN2CCC(C(O)(c3ccccc3)c3ccccc3)CC2)cc1 (centres undefined) [FEXOFENADINE]						6	61	
C[C@]12C=CC(=O)C=C1CC[C@@H]1[C@@H]2[C@@H](O)C[C@@]2(C)[C@H]1CC[C@]2(O)C(=O)CO [PREDNISOLONE]						81	22	
CN(CCCN1CCC(CN2c3ccccc3Sc3ccc(C(=O)O)cc32)CC1)c1cc(=O)n(C)c(=O)n1C			0.6	53				
Cn1c(NCCCN2CCC(CN3c4ccccc4Sc4ccc(C(=O)O)cc43)CC2)cc(=O)n(C)c1=O			0.4	46				
CN1CCC(=C2c3ccccc3CC(=O)c3sccc32)CC1.O=C(O)/C=C/C(=O)O [KETOTIFEN FUMARATE]			11.1		98	3	119	inhibition in vivo at 30 mg/kg [11]: -4%; inhibition in vivo at 30 mg/kg [12]: 106%
Cn1c(NCCCN2CCC(Oc3ccc(Cl)cc3C(=O)O)CC2)cc(=O)n(C)c1=O								IC50 [13]: > 1000 nM
Cn1c(NCCCN2CCC(Oc3ccc(Cl)c(Cl)c3)CC2)cc(=O)n(C)c1=O	0.166	25	4.2	28				inhibition in vivo at 30 mg/kg [11]: 61%; inhibition in vivo at 30 mg/kg [12]: 72%; IC50 [13]: 58 nM; inhibition in vivo at 10 mg/kg [8]: 69%

Continued, in another order:

fraction unbound [1]	bioavailability [2] [%]	Papp A→B at 2 h [4] [×10⁻⁶ cm/s]	IC50 [5] [nM]	SMILES	inhibition in vivo at 3 mg/kg [3] [%]	inhibition in vivo at 10 mg/kg [6] [%]	inhibition in vivo at 10 mg/kg [7] [%]	other results
0.001	51	5.1	105	Cn1c(N2CCN(CCCN3c4ccccc4Sc4ccc(CCC(=O)O)cc43)CC2)cc(=O)n(C)c1=O	51			
0.051	19	5.5	23	Cn1c(N2CCCN(CCCN3c4ccccc4Sc4ccc(CC(=O)O)cc43)CC2)cc(=O)n(C)c1=O	53	12	16	
	14	22.3	41	CCC(C(=O)O)c1ccc2c(c1)N(CCCN1CCCN(c3cc(=O)n(C)c(=O)n3C)CC1)c1ccccc1S2 (centres undefined)	51			
0.001	16	20.3	35	Cn1c(N2CCN(CCCCN3c4ccccc4Sc4ccc(C(=O)O)cc43)CC2)cc(=O)n(C)c1=O				inhibition in vivo at 10 mg/kg [8]: 43%
		4.9	124	Cn1c(N2CCN(CCN3c4ccccc4Sc4ccc(C(=O)O)cc43)CC2)cc(=O)n(C)c1=O				
0.006	17	9.9	37	Cn1c(N2CCN(CCCN3c4ccccc4Sc4ccc(C(=O)O)cc43)CC2)cc(=O)n(C)c1=O		65	47	inhibition in vivo at 10 mg/kg [8]: 39%
0.012	7	4.7	23	Cn1c(N2CCCN(CCCN3c4ccccc4Sc4ccc(C(=O)O)cc43)CC2)cc(=O)n(C)c1=O	14	53	50	
0.012	7	7.7	69	Cn1c(N2CCCN(CCCN3c4ccccc4Sc4ccc(CCC(=O)O)cc43)CC2)cc(=O)n(C)c1=O	51	49	79	
0.022	27	12.3	40	Cn1c(N2CCN(CCCN3c4ccccc4Sc4ccc(CC(=O)O)cc43)CC2)cc(=O)n(C)c1=O	61	64	73	inhibition [9]: Dose-dependent effect; inhibition [10]: Dose-dependent effect
0.045		9.9	123	Cn1c(N2CCCN(CCCN3c4ccccc4Sc4ccc(C(C)(C)C(=O)O)cc43)CC2)cc(=O)n(C)c1=O				
0.022	10	6.9	72	CC(C(=O)O)c1ccc2c(c1)N(CCCN1CCCN(c3cc(=O)n(C)c(=O)n3C)CC1)c1ccccc1S2 (centres undefined)	79			
0.047		0.5	88	Cn1c(N2CCCN(CCCN3c4ccccc4Sc4ccc(OCC(=O)O)cc43)CC2)cc(=O)n(C)c1=O				
		7.1	323	Cn1c(N2CCCN(CCCN3c4ccccc4Sc4ccc(/C=C\C(=O)O)cc43)CC2)cc(=O)n(C)c1=O				
